Measured values from ChEMBL document CHEMBL4699485, “Discovery and Development of SPR519 as a Potent, Selective, and Orally Bioavailable Inhibitor of PI3Kα and mTOR Kinases for the Treatment of Solid Tumors” (J Med Chem, 2020).

Assays:
[1] = Drug level in Swiss mouse liver at 30 mg/kg, po administered twice daily via gavage for 5 days and measured post last dose by LC-MS/MS analysis; assay type: ADME, organism-based; settings: time 5 day, read-out: Drug uptake
In short: (§1)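 Female Swiss mice (n=3) given 30 mg/kg in 0.5% CMC/Tween 80 by oral gavage twice daily for 5 days, with two vehicle controls. After sacrifice, liver, kidney, lung, uterus and brain were collected, homogenized in water and solvent-extracted. Drug concentration (ng/g) measured by LC-MS/MS.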

[2] = Toxicity in Swiss mouse assessed as morphological changes in lung at 30 mg/kg, po administered twice daily via gavage for 5 days and measured post last dose; assay type: organism-based; settings: in vivo, 120 h, time 5 day
In short: (§2)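 Female Swiss mice (3 treated, 2 controls) were gavaged twice daily for 5 days, with compound in 0.5% CMC and Tween 80. After the last dosing the animals were sacrificed. Liver, kidney, lung, uterus and brain were excised and inspected visually for morphology and color change.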

[3] = target: Phosphatidylinositol 4,5-bisphosphate 3-kinase catalytic subunit beta isoform (Homo sapiens) (UniProt P42338); test: Inhibition of human PI3kbeta at 1 uM using fluorescently labeled peptide substrate measured after 3 hrs by microfluidic mobility shift assay relative to control
In short: (§3)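 Single-concentration screen at 1 µM in duplicate, 1% final DMSO. Kinase (typically 1 nM), fluorescently labeled peptide substrate (typically 1 µM), ATP at Km and Mg²⁺ incubated about 3 h at 25 °C, then EDTA-quenched. Substrate and phosphorylated product separated by microfluidic electrophoresis and quantified by fluorescence.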

[4] = AUC in Swiss mouse at 1 mg/kg, po via gavage by LC-MS/MS analysis; assay type: ADME, organism-based; set-up: dose 1 mg/kg; settings: in vivo
In short: (§4)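 Female Swiss mice (n=3/group), fasted overnight, given single oral gavage dose in 0.5% CMC/0.5% Tween 80 (10 mL/kg) at 1, 3 or 10 mg/kg. Serial blood sampling at 0.16–8 h into heparinized tubes. Plasma extracted with acetonitrile containing verapamil internal standard and quantified by LC-MS/MS. Cmax, Tmax, AUC and t1/2 derived from the concentration–time profile.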

[5] = Drug level in Swiss mouse lung at 30 mg/kg, po administered twice daily via gavage for 5 days and measured post last dose by LC-MS/MS analysis; assay type: ADME, organism-based; settings: time 5 day, read-out: Drug uptake; in short: as §1
[6] = target: PI3-kinase p110-alpha/p85-alpha (Homo sapiens, UniProt P42336); test: Inhibition of recombinant human full-length N-terminal His-tagged p110 alpha/p85 alpha expressed in baculovirus expression system using PIP2 as substrate preincubated for 15 mins followed by substrate addition and measured after 60 mins by ADP HiLyte 647 tracer bound ADP2 antibody-Tb conjugate based HTRF assay
In short: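 PI3Kα at 150 ng/mL (diluted stock) in 50 mM HEPES pH 7.4, 3 mM MgCl2, 2 mM DTT, 0.05% CHAPS, 50 mM NaCl, 1 mM EGTA. Compound tested over 10–0.001 µM. Final reaction held 50 µM PIP2 and 1 µM ATP. Detection mix added for 1 h, then 665/615 nm ratio read. % inhibition versus concentration fitted by four-parameter nonlinear regression to give IC50.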

[7] = target: Cyclin-dependent kinase 7 (Homo sapiens) (UniProt P50613); test: Inhibition of human CDK7 at 1 uM using fluorescently labeled peptide substrate measured after 3 hrs by microfluidic mobility shift assay relative to control; in short: as §3
[8] = Toxicity in Swiss mouse assessed as morphological changes in brain at 30 mg/kg, po administered twice daily via gavage for 5 days and measured post last dose; assay type: organism-based; settings: in vivo, 120 h, time 5 day; in short: as §2
[9] = Toxicity in Swiss mouse assessed as loss of appetite at 10 mg/kg, po administered twice daily via gavage for 5 days and measuring daily during compound dosing; assay type: organism-based; settings: in vivo, 120 h, time 5 day
In short: (§5)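 Female Swiss mice (3 treated, 2 vehicle controls) received oral gavage twice daily for 5 days, with compound formulated in 0.5% CMC and Tween 80. Body weight, body temperature, body coat, feed intake, eyes, feces and general activity were observed daily.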

SK-OV-3 = test: Antiproliferative activity against human SK-OV-3 cells after 48 hrs by MTT assay; assay type: functional, cell-based; settings: SK-OV-3, 48 h
In short: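 SK-OV-3 cells grown in McCoy's 5a with 10% FBS, 100 U/mL penicillin and 100 µg/mL streptomycin at 37 °C, 5% CO2, seeded at 10000 cells/well. Treated 48 h across 20 µM–0.001 µM. MTT (5 mg/mL in PBS) added for 4 h, DMSO solubilization, absorbance read at 550 nm. Four-parameter curve fit of % inhibition.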

[10] = target: 3-phosphoinositide-dependent protein kinase 1 (Homo sapiens) (UniProt O15530); test: Inhibition of human PDK1 at 1 uM using fluorescently labeled peptide substrate measured after 3 hrs by microfluidic mobility shift assay relative to control
Cytochrome P450 2C19 = Cytochrome P450 2C19 (Homo sapiens, UniProt P33261); test: Inhibition of CYP2C19 in human liver microsomes using isoform-specific probe substrates preincubated for 5 mins followed by NADPH addition by LC-MS/MS analysis; assay type: ADME
In short: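 Human liver microsomes premixed with buffer and a CYP-specific FDA-recommended probe substrate, then spiked with inhibitor, in duplicate. After 5 min preincubation at 37 °C, reaction started with NADPH and run at 37 °C for a set time, then quenched. Metabolite formation quantified by HPLC/LC-MS/MS to derive the concentration giving 50% inhibition.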

[11] = AUC in Swiss mouse at 3 mg/kg, po via gavage by LC-MS/MS analysis; assay type: ADME, organism-based; set-up: dose 3 mg/kg; settings: in vivo; in short: as §4
[12] = Drug level in Swiss mouse kidney at 30 mg/kg, po administered twice daily via gavage for 5 days and measured post last dose by LC-MS/MS analysis; assay type: ADME, organism-based; settings: time 5 day, read-out: Drug uptake; in short: as §1
[13] = target: RAC-alpha serine/threonine-protein kinase (Homo sapiens) (UniProt P31749); test: Inhibition of human AKT1 at 1 uM using fluorescently labeled peptide substrate measured after 3 hrs by microfluidic mobility shift assay relative to control; in short: as §3
[14] = target: Protein kinase C zeta type (Homo sapiens) (UniProt Q05513); test: Inhibition of human PRKCZ at 1 uM using fluorescently labeled peptide substrate measured after 3 hrs by microfluidic mobility shift assay relative to control; in short: as §3
[15] = Elimination half life in Swiss mouse at 1 mg/kg, po via gavage by LC-MS/MS analysis; assay type: ADME, organism-based; settings: in vivo, read-out: beta t1/2 (converted); in short: as §4
[16] = Toxicity in Swiss mouse assessed as morphological changes in liver at 30 mg/kg, po administered twice daily via gavage for 5 days and measured post last dose; assay type: organism-based; settings: in vivo, 120 h, time 5 day; in short: as §2
[17] = Toxicity in Swiss mouse assessed as change in feces at 10 mg/kg, po administered twice daily via gavage for 5 days and measuring daily during compound dosing; assay type: organism-based; settings: in vivo, 120 h, time 5 day; in short: as §5
[18] = target: Voltage-gated inwardly rectifying potassium channel KCNH2 (Homo sapiens, UniProt Q12809); test: Inhibition of human ERG channel trafficking expressed in mammalian expression system at 1 to 30 uM by HERG-Lite assay; settings: dose 1-30 µM
In short: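 HERG-lite assay scoring both channel blocking and trafficking inhibition, with test compound at 1, 10 and 30 µM. Geldanamycin (1 µM) served as the trafficking-inhibition reference and astemizole as the standard hERG binder.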

[19] = target: High affinity nerve growth factor receptor (Homo sapiens) (UniProt P04629); test: Inhibition of human TRKA at 1 uM using fluorescently labeled peptide substrate measured after 3 hrs by microfluidic mobility shift assay relative to control; in short: as §3
[20] = target: Receptor tyrosine-protein kinase erbB-2 (Homo sapiens) (UniProt P04626); test: Inhibition of human ERBB2 at 1 uM using fluorescently labeled peptide substrate measured after 3 hrs by microfluidic mobility shift assay relative to control; in short: as §3

Protein kinase C zeta type (Homo sapiens), sequence (Q05513 whole entry): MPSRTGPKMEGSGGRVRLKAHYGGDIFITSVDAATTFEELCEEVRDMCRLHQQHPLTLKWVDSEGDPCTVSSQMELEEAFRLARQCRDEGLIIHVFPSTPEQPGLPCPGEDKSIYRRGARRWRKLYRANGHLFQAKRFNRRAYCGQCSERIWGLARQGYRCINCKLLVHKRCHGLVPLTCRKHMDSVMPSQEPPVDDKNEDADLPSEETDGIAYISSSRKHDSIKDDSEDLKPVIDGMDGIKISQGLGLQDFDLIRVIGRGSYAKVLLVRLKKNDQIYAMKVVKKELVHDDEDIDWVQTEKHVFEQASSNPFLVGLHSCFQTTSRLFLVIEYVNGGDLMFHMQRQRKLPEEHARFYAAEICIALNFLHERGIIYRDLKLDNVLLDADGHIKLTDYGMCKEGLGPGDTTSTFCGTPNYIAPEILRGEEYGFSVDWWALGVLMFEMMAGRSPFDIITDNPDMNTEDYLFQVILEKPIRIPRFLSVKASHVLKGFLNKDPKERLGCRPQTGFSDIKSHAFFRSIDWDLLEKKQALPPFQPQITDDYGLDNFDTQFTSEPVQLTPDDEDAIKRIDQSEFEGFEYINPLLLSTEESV
RAC-alpha serine/threonine-protein kinase (Homo sapiens), sequence (P31749 whole entry): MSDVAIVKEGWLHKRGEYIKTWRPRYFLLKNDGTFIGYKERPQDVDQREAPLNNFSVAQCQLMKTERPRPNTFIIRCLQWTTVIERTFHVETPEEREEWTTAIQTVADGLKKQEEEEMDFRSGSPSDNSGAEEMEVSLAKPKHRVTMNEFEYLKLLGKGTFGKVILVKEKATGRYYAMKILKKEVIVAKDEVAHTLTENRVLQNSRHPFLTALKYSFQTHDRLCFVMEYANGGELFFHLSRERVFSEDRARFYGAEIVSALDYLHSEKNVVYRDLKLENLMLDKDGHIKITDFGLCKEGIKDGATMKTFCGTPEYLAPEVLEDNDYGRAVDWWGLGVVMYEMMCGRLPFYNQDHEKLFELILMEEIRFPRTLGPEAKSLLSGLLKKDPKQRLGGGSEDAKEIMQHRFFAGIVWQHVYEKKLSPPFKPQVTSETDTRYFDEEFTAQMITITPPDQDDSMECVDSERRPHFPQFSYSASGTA
PI3-kinase p110-alpha/p85-alpha, sequence (P27986 whole entry): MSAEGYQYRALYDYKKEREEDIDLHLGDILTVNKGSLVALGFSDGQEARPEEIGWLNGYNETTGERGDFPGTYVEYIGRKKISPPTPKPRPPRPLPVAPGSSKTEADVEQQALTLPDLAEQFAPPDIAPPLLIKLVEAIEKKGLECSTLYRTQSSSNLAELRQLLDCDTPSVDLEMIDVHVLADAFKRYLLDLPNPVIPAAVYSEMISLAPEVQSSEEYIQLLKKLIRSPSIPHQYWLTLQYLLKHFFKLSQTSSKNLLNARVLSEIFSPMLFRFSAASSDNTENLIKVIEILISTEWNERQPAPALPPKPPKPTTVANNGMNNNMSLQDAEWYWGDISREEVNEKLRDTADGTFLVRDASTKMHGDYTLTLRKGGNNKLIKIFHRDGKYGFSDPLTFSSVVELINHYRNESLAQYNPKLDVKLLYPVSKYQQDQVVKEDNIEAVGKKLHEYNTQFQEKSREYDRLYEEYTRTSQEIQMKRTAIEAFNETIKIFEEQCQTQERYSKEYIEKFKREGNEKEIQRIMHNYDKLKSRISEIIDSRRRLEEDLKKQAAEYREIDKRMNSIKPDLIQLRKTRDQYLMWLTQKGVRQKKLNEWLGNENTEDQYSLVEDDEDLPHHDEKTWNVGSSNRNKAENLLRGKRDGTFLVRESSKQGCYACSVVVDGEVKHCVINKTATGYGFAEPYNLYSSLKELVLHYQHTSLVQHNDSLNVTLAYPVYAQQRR
PI3-kinase p110-alpha/p85-alpha, sequence (P42336 whole entry): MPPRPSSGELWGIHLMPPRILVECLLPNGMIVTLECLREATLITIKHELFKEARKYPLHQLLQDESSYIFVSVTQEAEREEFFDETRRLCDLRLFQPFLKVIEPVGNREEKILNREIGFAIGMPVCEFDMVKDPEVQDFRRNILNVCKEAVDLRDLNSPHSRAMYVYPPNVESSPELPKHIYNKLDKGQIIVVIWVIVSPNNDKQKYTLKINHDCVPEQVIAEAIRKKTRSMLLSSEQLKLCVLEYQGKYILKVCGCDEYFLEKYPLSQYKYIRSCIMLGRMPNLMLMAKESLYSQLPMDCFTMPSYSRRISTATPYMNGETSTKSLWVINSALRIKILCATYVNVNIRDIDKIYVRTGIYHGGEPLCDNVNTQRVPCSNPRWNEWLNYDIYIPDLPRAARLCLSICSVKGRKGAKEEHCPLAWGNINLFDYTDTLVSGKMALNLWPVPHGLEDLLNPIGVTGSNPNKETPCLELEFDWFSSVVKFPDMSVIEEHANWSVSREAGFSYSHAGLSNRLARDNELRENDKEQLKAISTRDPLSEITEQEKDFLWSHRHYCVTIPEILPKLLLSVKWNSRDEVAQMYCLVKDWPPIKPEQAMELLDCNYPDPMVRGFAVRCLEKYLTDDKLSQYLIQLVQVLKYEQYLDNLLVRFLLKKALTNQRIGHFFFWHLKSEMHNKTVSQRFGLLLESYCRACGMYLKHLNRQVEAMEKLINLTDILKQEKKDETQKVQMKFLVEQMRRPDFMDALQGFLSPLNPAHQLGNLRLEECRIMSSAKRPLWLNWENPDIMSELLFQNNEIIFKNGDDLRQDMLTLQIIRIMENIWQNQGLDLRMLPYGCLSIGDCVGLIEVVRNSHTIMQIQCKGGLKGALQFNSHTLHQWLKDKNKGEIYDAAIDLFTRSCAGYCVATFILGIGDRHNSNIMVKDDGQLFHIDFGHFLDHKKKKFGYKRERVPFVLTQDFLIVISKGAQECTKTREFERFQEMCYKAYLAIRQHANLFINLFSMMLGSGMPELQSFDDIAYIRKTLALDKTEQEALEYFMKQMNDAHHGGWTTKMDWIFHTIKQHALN
Voltage-gated inwardly rectifying potassium channel KCNH2, sequence (Q12809 whole entry): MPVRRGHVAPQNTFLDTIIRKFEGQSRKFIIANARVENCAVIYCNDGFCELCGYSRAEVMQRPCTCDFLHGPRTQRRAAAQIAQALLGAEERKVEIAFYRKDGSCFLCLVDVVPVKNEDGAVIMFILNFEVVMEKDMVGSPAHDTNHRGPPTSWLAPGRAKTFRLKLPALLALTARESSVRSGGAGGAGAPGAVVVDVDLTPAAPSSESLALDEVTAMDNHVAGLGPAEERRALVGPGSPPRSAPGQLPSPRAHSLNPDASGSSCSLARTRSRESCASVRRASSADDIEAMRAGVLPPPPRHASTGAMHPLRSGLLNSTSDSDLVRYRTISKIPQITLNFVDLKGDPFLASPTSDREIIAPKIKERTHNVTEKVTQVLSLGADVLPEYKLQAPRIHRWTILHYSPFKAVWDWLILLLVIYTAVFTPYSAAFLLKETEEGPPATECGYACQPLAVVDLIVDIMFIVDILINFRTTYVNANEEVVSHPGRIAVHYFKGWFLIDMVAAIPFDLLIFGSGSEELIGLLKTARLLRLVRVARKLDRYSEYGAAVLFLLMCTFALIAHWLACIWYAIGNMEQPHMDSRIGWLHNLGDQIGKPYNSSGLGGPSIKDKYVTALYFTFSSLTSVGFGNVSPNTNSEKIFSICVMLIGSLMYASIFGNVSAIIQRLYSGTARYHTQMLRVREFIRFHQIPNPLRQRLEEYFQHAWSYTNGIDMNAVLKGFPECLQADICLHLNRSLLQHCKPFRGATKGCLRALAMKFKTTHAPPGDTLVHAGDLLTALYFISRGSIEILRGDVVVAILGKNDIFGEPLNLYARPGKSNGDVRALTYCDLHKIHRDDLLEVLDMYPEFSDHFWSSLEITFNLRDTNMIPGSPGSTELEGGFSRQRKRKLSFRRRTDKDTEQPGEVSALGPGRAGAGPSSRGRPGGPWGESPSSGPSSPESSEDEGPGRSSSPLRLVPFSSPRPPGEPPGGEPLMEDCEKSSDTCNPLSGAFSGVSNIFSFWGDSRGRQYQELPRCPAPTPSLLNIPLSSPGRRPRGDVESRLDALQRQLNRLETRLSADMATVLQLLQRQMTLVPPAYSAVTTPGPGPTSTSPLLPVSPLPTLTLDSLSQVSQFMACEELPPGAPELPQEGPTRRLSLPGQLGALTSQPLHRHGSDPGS
Cyclin-dependent kinase 7 (Homo sapiens), sequence (P50613 whole entry): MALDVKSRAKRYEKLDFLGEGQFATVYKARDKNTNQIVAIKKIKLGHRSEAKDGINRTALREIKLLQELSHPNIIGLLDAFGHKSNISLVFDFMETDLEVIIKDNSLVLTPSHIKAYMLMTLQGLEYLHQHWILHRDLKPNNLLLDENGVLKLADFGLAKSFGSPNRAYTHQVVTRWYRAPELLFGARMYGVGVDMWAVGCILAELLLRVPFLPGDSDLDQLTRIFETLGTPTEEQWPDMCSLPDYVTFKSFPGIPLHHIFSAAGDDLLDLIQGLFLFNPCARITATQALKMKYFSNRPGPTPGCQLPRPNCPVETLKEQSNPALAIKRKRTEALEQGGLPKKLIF
Cytochrome P450 2C19, sequence (P33261 whole entry, canonical isoform): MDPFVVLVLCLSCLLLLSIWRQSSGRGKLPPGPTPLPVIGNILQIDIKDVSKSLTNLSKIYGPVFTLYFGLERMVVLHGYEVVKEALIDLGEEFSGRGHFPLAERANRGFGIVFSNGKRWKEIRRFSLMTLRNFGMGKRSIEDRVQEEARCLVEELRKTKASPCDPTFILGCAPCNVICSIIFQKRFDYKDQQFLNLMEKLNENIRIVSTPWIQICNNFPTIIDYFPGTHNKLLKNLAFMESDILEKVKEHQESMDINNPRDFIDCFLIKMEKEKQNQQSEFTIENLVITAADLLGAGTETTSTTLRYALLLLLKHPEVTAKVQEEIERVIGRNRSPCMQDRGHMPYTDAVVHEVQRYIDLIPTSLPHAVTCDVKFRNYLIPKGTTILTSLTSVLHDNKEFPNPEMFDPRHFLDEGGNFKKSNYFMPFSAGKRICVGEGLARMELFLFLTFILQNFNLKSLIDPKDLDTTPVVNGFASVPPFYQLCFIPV

CN(C)C(=O)c1ccc(Oc2nc(-c3cnc(N)s3)nc(N3CCOCC3)n2)cc1
concentration at 120 h [1]: 85 ng/g
Activity [2]: Non-Toxic
inhibition [3]: 42%
AUC [4]: 26.9 µM·h
concentration at 120 h [5]: 50 ng/g
IC50 [6]: 30 nM
inhibition [7]: -10%
Activity [8]: Non-Toxic
Activity [9]: Non-Toxic
EC50 (SK-OV-3): 500 nM
inhibition [10]: -1%
IC50 (Cytochrome P450 2C19): > 10000 nM
AUC [11]: 32.1 µM·h
concentration at 120 h [12]: 160 ng/g
inhibition [13]: -1%
inhibition [14]: 0%
half-life [15]: 2.66 h
Activity [16]: Non-Toxic
Activity [17]: Non-Toxic
inhibition (INH) [18]: Not Active
inhibition [19]: 3%
inhibition [20]: -1%
